From PubChem
TAAR1 antag: human TAAR1 antagonists, primary screen, Fluo-8 calcium fluorescence, CHO RD-HGA16 cells; Trace amine-associated receptor 1 (Homo sapiens), Q96RJ0; antagonist; inhibition, % at 3 µM; hit rate 1.5% among 360,000;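 active = inhibition above a per-plate cutoff, the mean inhibition of test compounds on that plate plus 3 SD, cut at about 49% in these data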;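 note: 0% = DMSO plus EC80 beta-PEA response and 100% = DMSO alone without agonist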
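Test system: hTAAR1-expressing CHO RD-HGA16 cells, Gα16-coupled; Probe or stimulus: EC80 β-phenethylamine stimulus; Compound dosing: single nominal final test compound concentration of 3 µM; Timing: 140 s kinetic read after compound, 140 s after agonist; Signal: Fluo-8 calcium-sensitive fluorescence; Measure: % inhibition of agonist calcium response; Controls: DMSO and EC80 PEA controls.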
OX1R antag-1: OX1R (HCRTR1) antagonists, primary screen, fluorescence, CHO/OX1R cells, Fluo-8 calcium, orexin A | Fluo-8 calcium fluorescence | AID 434989, 2010 | hit rate 0.43% among 330,000 | inhibition, % at 5 µM;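 active = inhibition above its plate's threshold, mean inhibition of all tested compounds on the plate plus 3 SD, cut at about 37% in these data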;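 note: 0% = orexin A challenge wells and 100% = SB-334867-A antagonist wells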
Target sequence (O43613 whole entry, looked up): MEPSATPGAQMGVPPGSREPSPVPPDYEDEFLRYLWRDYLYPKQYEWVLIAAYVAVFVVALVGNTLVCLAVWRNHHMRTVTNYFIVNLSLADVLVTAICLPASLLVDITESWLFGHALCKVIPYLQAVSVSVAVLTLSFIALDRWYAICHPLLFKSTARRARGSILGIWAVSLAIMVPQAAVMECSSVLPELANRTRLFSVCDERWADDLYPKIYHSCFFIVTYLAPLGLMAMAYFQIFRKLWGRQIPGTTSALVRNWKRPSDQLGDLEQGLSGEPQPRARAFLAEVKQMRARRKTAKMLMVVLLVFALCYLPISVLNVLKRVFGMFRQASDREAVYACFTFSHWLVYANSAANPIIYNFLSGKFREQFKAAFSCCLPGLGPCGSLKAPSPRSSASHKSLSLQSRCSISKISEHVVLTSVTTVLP
OX1R antag-2: antagonists of human orexin 1 receptor (OX1R); Orexin/Hypocretin receptor type 1 (Homo sapiens), O43613; hit rate 1.8% among 330,000; inhibition, % at 6.6 µM; OX1R-expressing cells, FRET antagonist read-out; in the data active = inhibition mostly above about 38%, no sharp cut-off; inactive = mostly below about 40%;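 note: 0% = agonist challenge alone and 100% = reference antagonist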
CHO parental Ca: ATP-evoked calcium signal inhibitors, parental CHO, primary screen, counter-screen for OX1R antagonist project, cell-based, fluorescence, Fluo-8 calcium dye; parental CHO-K1, ATP-induced calcium, Fluo-8 fluorescence; inhibition, % at 5.6 µM; hit rate 0.63% among 330,000;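 active = inhibition above that plate's mean sample inhibition plus 3 SD, cut at about 26% in these data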;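 note: 0% = ATP-challenged DMSO wells and 100% = DMSO wells without ATP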
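material = parental CHO cells | also added = ATP as calcium-mobilizing challenge | dosing = single point at 5.6 µM | detection = intracellular calcium via Fluo-8 no-wash fluorescent dye | read-out = % inhibition | benchmarks = low control ATP plus DMSO, high control DMSO only | repeats = one well per compound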
TAAR1 ag: human TAAR1 agonists, primary screen, Fluo-8 calcium fluorescence, CHO RD-HGA16 cells | Trace amine-associated receptor 1 (Homo sapiens), Q96RJ0 | vehicle wells 0%, saturating PEA agonist 100% | activation, % at 3 µM | hit rate 0.99% among 360,000;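 active = activation above the mean activation of all test compounds in the run plus 3 SD, cut at about 38% in these data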
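Repeats: no replicates (n 1) | Material: CHO-derived RD-HGA16 cells with stable Gα16 and human TAAR1 | Technique: Kinetic Fluo-8 calcium fluorescence | Schedule: 17-24 h seeding, 75 min 37 °C dye, 30 min RT | Evaluation: % activation from peak over basal fluorescence ratio, DMSO-to-PEA scaled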
Numbers without * were called inactive; . = no result given. This is a sample that favours compounds with a hit; in the whole collection about 3.9% have one here.

SMILES	TAAR1 antag	OX1R antag-1	OX1R antag-2	CHO parental Ca	TAAR1 ag
Cc1ccc(NS(=O)(=O)c2ccc(C(=O)N3CCCCCCC3)cc2)cc1	18	-7	21	-1	54*
CCN(CC)c1ccc2cc(-c3nc4ccccc4[nH]3)c(=O)oc2c1	.	113*	81*	80*	.
Cc1ccc(N=C2NC(=O)c3cc([N+](=O)[O-])ccc32)cc1	-15	-1	56*	9	-2
CCn1c(O)c(/C=N/N=C/c2ccc(OC)cc2)c2cc(C3=NNC(=O)CC3)ccc21	-6	-21	5	17	1
Cc1ccc([C@H]2C(C(=O)O)=CCN2S(=O)(=O)c2ccc(C)cc2)cc1	-18	.	.	.	2
Cc1nnc(NC(=O)Nc2cccc(Cl)c2)s1	36	-11	35	4	43*
CCOc1cc(CNCCO)cc(Br)c1OCc1ccccc1Cl	18	10	0	4	46*
COc1cc(NC(=O)C(c2ccccc2)c2ccccc2)c(C(=O)O)cc1OC	11	-18	-1	-3	-1
O=C(NCc1ccccc1)C(C1CC1)n1c(-c2cccs2)nc2ccccc21 (stereo not given)	-12	.	.	.	0
COc1ccc(-c2ccc(C(=O)Nc3cccc(NS(C)(=O)=O)c3)c3occc23)c(C)c1	71*	.	.	.	3
O=C(Nc1ccc(OC(F)(F)F)cc1)Nc1cccc([N+](=O)[O-])c1	53*	36	79*	73*	11
COC(=O)CCCn1cc(CN2CC(N3CCN(CCN(C)C)CC3)CS2(=O)=O)nn1 (stereo not given)	-6	.	.	.	8
N=c1oc2cc(O)ccc2cc1C(=O)Nc1ccccn1	.	5	84*	3	.
Cc1cc(O)cc(=O)n1-c1cccc([N+](=O)[O-])c1	-7	.	.	.	4
COc1cccc2sc3ccc(C#CC4(N)CCCCC4)cc3c(=O)c12	17	-7	6	-14	18
Cc1c(C(=O)NCc2ccc(F)cc2)sc(=O)n1Cc1ccc(C(=O)c2ccccc2)cc1	54*	.	.	.	1
COc1ccc(-c2cc(-c3ccco3)[nH]c(=O)c2C#N)cc1OC	-36	4	73*	2	6
COc1ccc(CC2=CC(=O)c3ccccc3C2=O)cc1	34	-4	39*	4	6
CCCc1c(-c2ccc(F)cc2)ncn1CCc1ccccc1OC	40	.	.	.	16
COc1cccc(N2CC(NS(=O)(=O)c3cccnc3)CC2=O)c1 (stereo not given)	-11	-24	6	-15	11
CN1CCN(C(=S)c2cn(CCOc3ccccc3)c3ccccc23)CC1	-6	-18	16	-16	4
COc1ccc(/C=N/Nc2cc(C)nc(N3CCOCC3)n2)cc1	-24	-10	2	-4	1
CCCCCCN1C[C@H](n2cc(-c3ccc(F)cc3)nn2)[C@@H](O)C[C@@H]1c1ccc(Cl)cc1	-12	.	.	.	2
O=C1OC(Nc2cc(Br)cc3cccnc23)c2ccccc21 (stereo not given)	-21	-6	62*	4	5
Cc1cc(CN(C)C(=O)c2cc(COc3ccc4ncccc4c3)on2)on1	-17	11	12	29*	4
Cc1ccc(/C=C/C(=O)c2ccccc2O)cc1	2	-20	16	-16	-2
O=C(/C=C/c1ccc([N+](=O)[O-])cc1)OCC(=O)N1CCCCCC1	-13	-6	33	-5	4
